In ChEMBL document CHEMBL4330057, “Second generation of diazachrysenes: Protection of Ebola virus infected mice and mechanism of action” (Eur J Med Chem, 2019):
Calls of active or inactive are those of the source. No cut-off for these calls is given here.

Experiments:
[1] = Drug uptake in C57Bl/6 mouse serum at 10 mg/kg/day, ip qd for 7 days measured on day 5 at 15 to 180 mins post dose by UHPLC/MS analysis; format: ADME, organism-based; conditions: in vivo, read-out: Drug uptake
[2] = Drug uptake in C57Bl/6 mouse serum at 10 mg/kg/day, ip qd for 7 days measured on day 7 at 5 to 240 mins post dose by UHPLC/MS analysis; format: ADME, organism-based; conditions: in vivo, read-out: Drug uptake
Ebolavirus [3] = experiment: Antiviral activity against Ebolavirus infected in mouse assessed as protection against viral infection at 10 mg/kg/day relative to control; format: functional
Ebolavirus [4] = experiment: Antiviral activity against Ebolavirus; format: functional, organism-based; conditions: Orthoebolavirus
[5] = Drug metabolism in C57Bl/6 mouse assessed as reduction metabolite formation at 20 mg/kg/day, ip qd for 7 days measured at 24 hrs post last dose by UHPLC/MS analysis; format: ADME, organism-based; conditions: in vivo
Summary of the method: (§1)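 Serum from two mice dosed 20 mg/kg/day i.p. taken 24 h after the last dose. Compound quantified by UHPLC/MS and screened for M+2, M+16, M-2 and M+32 products or combinations.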

Zaire ebolavirus [6] = experiment: Antiviral activity against VSV pseudotyped Ebolavirus Mayinga expressing GFP infected in human HeLa cells assessed as inhibition of viral infection at 2 uM pre-incubated for 2 hrs followed by viral infection and measured after 8 hrs by cell mask deep red staining based assay; format: functional, organism-based; conditions: 1976
Summary of the method: (§2)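 HeLa cells pretreated 2 h with compound, then infected with rVSV-EBOV-GP-GFP (8 h) or VSV-GFP (6 h), and stained with Cell Mask Deep Red. Relative inhibition = 1 minus (% GFP-expressing cells normalised to mock). Mean ± SD of three replicates, representative of three independent experiments.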

[7] = Drug metabolism in C57Bl/6 mouse assessed as dehydrogenation metabolite formation at 20 mg/kg/day, ip qd for 7 days measured at 24 hrs post last dose by UHPLC/MS analysis; format: ADME, organism-based; conditions: in vivo; summary of the method: as §1
[8] = Clearance in mouse liver microsomes after 1 hr; format: ADME, Microsome; conditions: read-out: CLH
Summary of the method: (§3)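 Substrate depletion with mouse or human liver microsomes, 1 h at 37 °C. Clearance (μL/min/mg) and half-life derived.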

[9] = tested on: Vesicular stomatitis virus; experiment: Antiviral activity against VSV expressing GFP infected in human HeLa cells assessed as inhibition of viral infection at 0.1 uM pre-incubated for 2 hrs followed by viral infection and measured after 6 hrs by cell mask deep red staining based assay; format: functional, organism-based; summary of the method: as §2
[10] = Toxicity in Balb/c mouse infected with Ebolavirus Mayinga assessed as weight loss at 1 to 10 mg/kg, ip administered 2 hrs prior to viral infection daily for 6 days and measured for 14 days; format: organism-based; conditions: in vivo, 336 h
[11] = Clearance in human liver microsomes after 1 hr; format: ADME, Microsome; conditions: read-out: CLH; summary of the method: as §3
Cytochrome P450 2C19 = Cytochrome P450 2C19 (Homo sapiens, UniProt P33261); experiment: Inhibition of CYP2C19 (unknown origin) using CEC as substrate; format: ADME
Summary of the method: (§4)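 CYP IC50 was taken from the net fluorescent signal after incubation at 37 °C for a set time with active cytochrome P450 enzyme and a fluorescent probe substrate.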

[12] = Solubility of the compound in deionized water; format: physicochemical
HeLa = experiment: Induction of lysosome suppression in human HeLa cells assessed as vesicular compartment expansion pretreated for 2 hrs followed by VSV pseudotyped EBOV-GP-GFP infection for 2 to 6 hrs by uranyl acetate staining based transmission electron microscopic method; format: functional, subcellular
Summary of the method: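 HeLa cells mock-treated or treated 2 h with compound, then left uninfected or infected with rVSV-EBOV-GP-GFP for 2 h or 6 h. Processed for transmission electron microscopy to examine vesicular compartments.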

[13] = Myelotoxicity in 6 hrs post fertilized transgenic mpx:GFP zebrafish embryo assessed as reduction in neutrophil occurrence up to 40 uM measured at 72 hrs hrs post fertilization by fluorescence assay; parameters: species or system Danio rerio
Summary of the method: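 Tg(mpx:GFP) zebrafish embryos with GFP-labelled neutrophils were treated with compound. At 72 hpf, neutrophil fluorescence of the whole embryo and neutrophil occurrence were assessed.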

[14] = Drug uptake in C57Bl/6 mouse serum at 20 mg/kg/day, ip qd for 7 days measured at 24 hrs post last dose by UHPLC/MS analysis; format: ADME, organism-based; conditions: read-out: Drug uptake; summary of the method: as §1
Zaire ebolavirus [15] = experiment: Antiviral activity against Ebolavirus Mayinga infected in ip dosed Balb/c mouse assessed as protection against viral infection administered 2 hrs prior to viral infection daily for 6 days and measured for 14 days; format: functional, organism-based; conditions: 1976
Zaire ebolavirus [16] = experiment: Antiviral activity against Ebolavirus Mayinga infected in Balb/c mouse assessed as protection against viral infection at 1 to 5 mg/kg, ip administered 2 hrs prior to viral infection daily for 6 days and measured for 14 days relative to control; format: functional, 1976
[17] = Half life in human liver microsomes; format: ADME, Microsome; summary of the method: as §3
Cytochrome P450 2D6 = Cytochrome P450 2D6 (Homo sapiens, UniProt P10635); experiment: Inhibition of CYP2D6 (unknown origin) using 3-(2-(N, N-Diethyl-N-methylamino)ethyl)-7-Methoxy-4-Methylcoumarin as substrate; format: ADME; conditions: read-out: INH; summary of the method: as §4
Zaire ebolavirus [18] = experiment: Antiviral activity against VSV pseudotyped Ebolavirus Mayinga expressing GFP infected in human HeLa cells assessed as inhibition of viral infection up to 50 uM pre-incubated for 2 hrs followed by viral infection and measured after 8 hrs by high content imaging analysis; format: functional, organism-based; conditions: 1976; summary of the method: as §2
[19] = tested on: Vesicular stomatitis virus; experiment: Antiviral activity against VSV expressing GFP infected in human HeLa cells assessed as inhibition of viral infection at 2 uM pre-incubated for 2 hrs followed by viral infection and measured after 6 hrs by cell mask deep red staining based assay; format: functional, organism-based; summary of the method: as §2
[20] = Acute toxicity in C57Bl/6 mouse assessed as effect on behavior at 20 mg/kg/day, ip qd for 7 days measured twice daily for 28 days; format: organism-based; conditions: in vivo, 672 h
Summary of the method: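 Six healthy mice received 20 mg/kg i.p. once daily for seven doses. Behaviour and appearance observed twice daily for 28 days after the last dose.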

[21] = Drug metabolism in C57Bl/6 mouse assessed as oxygenation metabolite formation at 20 mg/kg/day, ip qd for 7 days measured at 24 hrs post last dose by UHPLC/MS analysis; format: ADME, organism-based; conditions: in vivo; summary of the method: as §1

Sequence of Cytochrome P450 2C19 (P33261 whole entry): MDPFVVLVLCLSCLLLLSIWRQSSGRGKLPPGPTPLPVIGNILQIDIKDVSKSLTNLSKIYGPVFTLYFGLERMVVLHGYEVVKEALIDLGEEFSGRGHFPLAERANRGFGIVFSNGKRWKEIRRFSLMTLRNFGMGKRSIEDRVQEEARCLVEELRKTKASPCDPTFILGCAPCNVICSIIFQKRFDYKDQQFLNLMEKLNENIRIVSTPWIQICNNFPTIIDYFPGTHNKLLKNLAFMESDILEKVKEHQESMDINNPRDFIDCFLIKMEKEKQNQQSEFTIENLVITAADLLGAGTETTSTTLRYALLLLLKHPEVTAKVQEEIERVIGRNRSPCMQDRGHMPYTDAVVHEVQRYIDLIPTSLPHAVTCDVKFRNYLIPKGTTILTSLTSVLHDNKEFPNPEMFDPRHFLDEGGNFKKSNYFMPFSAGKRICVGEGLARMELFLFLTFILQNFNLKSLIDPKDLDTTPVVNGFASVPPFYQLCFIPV
Sequence of Cytochrome P450 2D6 (P10635 whole entry): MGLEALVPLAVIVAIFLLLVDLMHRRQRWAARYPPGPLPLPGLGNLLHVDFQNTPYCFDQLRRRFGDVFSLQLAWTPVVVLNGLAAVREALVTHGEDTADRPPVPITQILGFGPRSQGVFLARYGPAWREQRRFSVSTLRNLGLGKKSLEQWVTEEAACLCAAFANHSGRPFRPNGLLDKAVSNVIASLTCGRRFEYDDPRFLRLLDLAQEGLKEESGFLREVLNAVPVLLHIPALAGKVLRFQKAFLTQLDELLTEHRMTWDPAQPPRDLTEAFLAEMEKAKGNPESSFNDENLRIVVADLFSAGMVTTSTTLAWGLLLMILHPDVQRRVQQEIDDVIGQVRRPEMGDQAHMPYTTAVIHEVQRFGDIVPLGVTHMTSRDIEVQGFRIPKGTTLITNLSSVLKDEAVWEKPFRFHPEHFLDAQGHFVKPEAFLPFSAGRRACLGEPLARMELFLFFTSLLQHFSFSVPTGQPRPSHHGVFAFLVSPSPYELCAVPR

With `Cl.Cl.Cl.Cl.c1cc(NCCN2CCOCC2)c2ccc3c(ccc4c(NCCN5CCOCC5)ccnc43)c2n1` the concentration [1] was 460 to 1030 nM, the concentration [2] was 460 to 650 nM and the Activity (Ebolavirus [3]) was 90%. For the same molecule, the EC50 (Ebolavirus [4]) was 700 nM.
With `Cl.Cl.Cl.Cl.c1cc(NCCCCN2CCOCC2)c2ccc3c(ccc4c(NCCN5CCOCC5)ccnc43)c2n1` the Drug metabolism [5] was “Metabolite_Notdetected”, the Activity (Zaire ebolavirus [6]) was “Active” and the Drug metabolism [7] was “Metabolite_Notdetected”. The microsomal CLint [8] was 22.3 µL/min/mg, the Activity [9] was “inactive” and the Activity [10] was “Non-Toxic”. The microsomal CLint [11] was 32.9 µL/min/mg, the INH (Cytochrome P450 2C19) was over 10 µM and the solubility [12] was at least 25 mg/mL. For the same molecule, the Activity (HeLa) was “Active”, the Activity [13] was “Non-Toxic” and the concentration at 24 h [14] was 350 to 1200 nM. For the same molecule, the Activity (Zaire ebolavirus [15]) was “Dose-dependent effect”, the Activity (Zaire ebolavirus [16]) was 50% and the half-life [17] was 42.1 min. The IC50 (Cytochrome P450 2D6) was over 10000 nM, the Activity (Zaire ebolavirus [18]) was “Active” and the Activity [19] was “inactive”. The Activity [20] was “Non-Toxic” and the Drug metabolism [21] was “Metabolite_Notdetected”.
